Test [1] can be described thus: RPL19A-GFP modulators, yeast TOR pathway, confirmation, cell-based, S. cerevisiae, flow cytometry, cherry picks, mother/daughter gates (AID 2270;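 active = GFP response below 50% of the DMSO control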). The following applies: S. cerevisiae RPL19A-GFP strain, 3 h, at 10 µM, stronger effect = lower value, 100 = same GFP as DMSO wells.
Test [2] is described as follows: LAP4-GFP expression modulators in yeast, confirmation, cell-based, cherry picks, flow cytometry, mother/daughter gates (AID 2271;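 active = GFP response above 150% of the DMSO control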;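 note: ratio of sample to DMSO plate mean so 100% equals DMSO level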). The following applies: S. cerevisiae LAP4-GFP strain, 3 h, at 10 µM, stronger effect = higher value, 100 means same as DMSO control. In short, it runs like this: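 Material: Alexa Fluor 633-labelled Saccharomyces cerevisiae GFP-fusion strain, single-plex | Amount: Yeast cells seeded at OD600 of 0.2 | Buffer or medium: SC growth medium | Schedule: 3 h exposure, 30 °C | Measured by: HT flow cytometry, GFP fluorescence channel | Evaluation: % GFP response vs DMSO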

Test [3] in a line: modulators of MEP2-GFP levels in yeast, confirmation, S. cerevisiae, flow cytometry GFP, cherry picks (AID 2272;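 active = GFP response above 150% of the DMSO control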;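 note: ratio of well signal to plate DMSO mean so 100% equals DMSO level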). The following applies: S. cerevisiae MEP2-GFP strain, 3 h, at 10 µM, stronger effect = higher value. In general terms: A flow cytometer gives signals particle by particle.
Test [4] is described as follows: AGP1-GFP expression modulators, hit retest, confirmation, cell-based, flow cytometry, S. cerevisiae, cherry picks (AID 2273).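 Note: median GFP channel fluorescence over the whole cell population gate.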 Particulars: S. cerevisiae AGP1-GFP strain, 3 h, at 10 µM.
Test [5] is described as follows: modulators of CIT2-GFP expression in yeast, confirmation, S. cerevisiae, GFP fusion, cherry picks, mother/daughter gates (AID 2274). The following applies: S. cerevisiae CIT2-GFP strain, flow cytometry, 3 h, at 10 µM, stronger effect = higher value.
Where [6] appears, read: measured here: daughter cell gate.
Where [7] appears, read: measured here: mother cell gate.
The mark [8] stands for this setting: measured here: daughter cell gate response.
[9] abbreviates: measured here: mother cell gate response.

Each structure is given as a SMILES string. Activity calls are given as the source filed them.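 Rule for the calls, unless noted: active = GFP response above 150% of the DMSO level; inconclusive = fewer than 70 events counted for a yeast strain; inactive = the rest.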

For the compound `CSC1=NS(=O)(=O)c2c(C)nn(C)c2S1`, the GFP response vs DMSO in test [1] was 88.7% (inactive); in test [1] (setting [6]), 91%; in test [1] (setting [7]), 85.8%; in test [3], 110% (inactive). In addition, the figures for the GFP response relative to DMSO in test [2], in test [2] (setting [8]) and in test [2] (setting [9]) were 156% (active), 159% and 152%, respectively. Besides, the GFP response, % of DMSO in test [4] is 104% (inactive); in test [5], 84.7% (inactive); in test [5] (setting [6]), 90.5%; in test [5] (setting [7]), 78.1%.

Regarding `Cc1c(NC(=O)Nc2ccc3c(c2)OCO3)c(=O)n(-c2ccccc2)n1C`, the GFP response vs DMSO in test [1] was 99.3% (inactive); in test [1] (setting [6]), 99.1%; in test [1] (setting [7]), 99%; in test [3] it was 99.5% (inactive). Besides, the GFP response relative to DMSO was 96.5% (inactive) in test [2], 96.5% in test [2] (setting [8]) and 93.6% in test [2] (setting [9]). Besides, the GFP response, % of DMSO in test [4] is 96.7% (inactive); in test [5] it was 96.4% (inactive); in test [5] (setting [6]), 100%; in test [5] (setting [7]) it was 95.6%.

Take `Nc1cccnc1S(=O)(=O)c1ccccc1`: the GFP response vs DMSO in test [1] is 98.8% (inactive); in test [1] (setting [6]) it was 97.8%; in test [1] (setting [7]) it was 100%; in test [3] it was 100% (inactive). Also, the results for the GFP response relative to DMSO in test [2], in test [2] (setting [8]) and in test [2] (setting [9]) were 93.8% (inactive), 94.1% and 95.2%, respectively. Besides, the GFP response, % of DMSO in test [4] is 98.5% (inactive); in test [5], 99.1% (inactive); in test [5] (setting [6]), 99.7%; in test [5] (setting [7]) it was 97.7%.

For `COc1cccc(C(=O)N/N=C(\CC(C)C)c2ccccc2)c1`, the GFP response vs DMSO in test [1] was 97.8% (inactive); in test [1] (setting [6]) it was 97%; in test [1] (setting [7]) it was 97.7%; in test [3] it was 103% (inactive). The GFP response relative to DMSO in test [2] is 100% (inactive); in test [2] (setting [8]), 101%; in test [2] (setting [9]) it was 102%. Also, the GFP response, % of DMSO is 98.4% (inactive) in test [4], 101% (inactive) in test [5], 103% in test [5] (setting [6]) and 103% in test [5] (setting [7]).

Take `COc1ccc([N+](=O)[O-])c(S(=O)(=O)c2ccccc2)n1`: the GFP response vs DMSO in test [1] is 93.7% (inactive); in test [1] (setting [6]), 95.8%; in test [1] (setting [7]), 90.8%; in test [3] it was 112% (inactive). Besides, the GFP response relative to DMSO in test [2] was 195% (active); in test [2] (setting [8]), 170%; in test [2] (setting [9]), 204%. The GFP response, % of DMSO was 113% (inactive) in test [4], 86% (inactive) in test [5], 96.8% in test [5] (setting [6]) and 75.8% in test [5] (setting [7]).

Take `CCc1ccc2c(c1)/C(=C/C(=O)c1cccs1)C(=O)N2`: the GFP response vs DMSO in test [1] was 94.9% (inactive); in test [1] (setting [6]), 94.7%; in test [1] (setting [7]), 87.7%; in test [3], 100% (inactive). The GFP response relative to DMSO is 178% (active) in test [2], 156% in test [2] (setting [8]) and 171% in test [2] (setting [9]). Besides, the GFP response, % of DMSO in test [4] was 104% (inactive); in test [5], 91.3% (inactive); in test [5] (setting [6]) it was 91.5%; in test [5] (setting [7]), 84.8%.

`CCOc1ccc(-c2noc(-c3cccnc3)n2)cc1OC`: the GFP response vs DMSO in test [1] is 97.2% (inactive); in test [1] (setting [6]), 97.1%; in test [1] (setting [7]), 96.4%; in test [3], 100% (inactive). The GFP response relative to DMSO in test [2] is 99.2% (inactive); in test [2] (setting [8]), 99.2%; in test [2] (setting [9]) it was 98.3%. Moreover, the GFP response, % of DMSO in test [4] is 95.6% (inactive); in test [5] it was 104% (inactive); in test [5] (setting [6]), 103%; in test [5] (setting [7]), 98.5%.

For the compound `CCOC(=O)/C(=N\NC(=O)c1ccccc1)c1ccccc1`, the GFP response vs DMSO in test [1] was 97.2% (inactive); in test [1] (setting [6]), 95.7%; in test [1] (setting [7]), 98.1%; in test [3], 104% (inactive). The GFP response relative to DMSO is 107% (inactive) in test [2], 105% in test [2] (setting [8]) and 106% in test [2] (setting [9]). Further, the GFP response, % of DMSO in test [4] was 96.5% (inactive); in test [5], 101% (inactive); in test [5] (setting [6]), 100%; in test [5] (setting [7]), 99.1%.

In the case of `CCn1c(=O)c(C(=O)NCCc2ccccc2)c(O)c2ccccc21`, the GFP response vs DMSO in test [1] is 98.5% (inactive); in test [1] (setting [6]), 99.8%; in test [1] (setting [7]) it was 98.8%; in test [3], 103% (inactive). Moreover, the GFP response relative to DMSO in test [2] is 95.3% (inactive); in test [2] (setting [8]), 96%; in test [2] (setting [9]), 97.4%. The GFP response, % of DMSO in test [4] is 108% (inactive); in test [5], 98.6% (inactive); in test [5] (setting [6]), 99.3%; in test [5] (setting [7]), 98.2%.

As for `COc1ccc(C(=O)NC(=S)NNC(=O)c2cnccn2)cc1`, the GFP response vs DMSO in test [1] was 99.3% (inactive); in test [1] (setting [6]) it was 91.3%; in test [1] (setting [7]), 96%; in test [3], 114% (inactive). In addition, the figures for the GFP response relative to DMSO in test [2], in test [2] (setting [8]) and in test [2] (setting [9]) were 285% (active), 176% and 262%, respectively. Also, the GFP response, % of DMSO is 95.2% (inactive) in test [4], 104% (inactive) in test [5], 96.4% in test [5] (setting [6]) and 93.3% in test [5] (setting [7]).

In the case of `O=C(NCCO)c1c(O)c2cccc3c2n(c1=O)CC3`, the GFP response vs DMSO is 99.3% (inactive) in test [1], 99.2% in test [1] (setting [6]), 99.4% in test [1] (setting [7]) and 97.8% (inactive) in test [3]. Moreover, the GFP response relative to DMSO is 92.6% (inactive) in test [2], 94.1% in test [2] (setting [8]) and 94.2% in test [2] (setting [9]). Besides, the GFP response, % of DMSO is 101% (inactive) in test [4], 97.8% (inactive) in test [5], 96.5% in test [5] (setting [6]) and 96.6% in test [5] (setting [7]).

With `CCOC(=O)c1sc(NC(=O)CN2C(=O)c3cccc4cccc(c34)C2=O)nc1C`, the GFP response vs DMSO in test [1] was 96.6% (inactive); in test [1] (setting [6]) it was 98.1%; in test [1] (setting [7]), 96.9%; in test [3], 100% (inactive). Further, the figures for the GFP response relative to DMSO in test [2], in test [2] (setting [8]) and in test [2] (setting [9]) were 87.6% (inactive), 86.4% and 87.6%, respectively. Moreover, the GFP response, % of DMSO in test [4] is 98.3% (inactive); in test [5], 98.3% (inactive); in test [5] (setting [6]) it was 101%; in test [5] (setting [7]), 97.3%.

`COc1cccc(N=Nc2ccc(O)c3ncccc23)c1`: the GFP response vs DMSO in test [1] was 98.2% (inactive); in test [1] (setting [6]), 97.4%; in test [1] (setting [7]), 98%; in test [3], 117% (inactive). The GFP response relative to DMSO in test [2] is 224% (active); in test [2] (setting [8]) it was 205%; in test [2] (setting [9]), 228%. Further, the GFP response, % of DMSO in test [4] was 91.3% (inactive); in test [5], 105% (inactive); in test [5] (setting [6]), 106%; in test [5] (setting [7]) it was 99.7%.

The values above are taken from PubChem BioAssay.
